Peptide text beside a SMILES is read from it.
Experiments:
Apelin receptor [1] = biological target: T1, Apelin receptor (Homo sapiens, UniProt P35414); assay: Agonist activity at human APJ receptor expressed in HEK293 cells co-expressing Rlucll-beta-arrestin2 assessed as induction of beta-arrestin2 recruitment to receptor incubated for 30 mins by BRET assay; format: functional, cell-based
T1 sequence (P35414 whole entry): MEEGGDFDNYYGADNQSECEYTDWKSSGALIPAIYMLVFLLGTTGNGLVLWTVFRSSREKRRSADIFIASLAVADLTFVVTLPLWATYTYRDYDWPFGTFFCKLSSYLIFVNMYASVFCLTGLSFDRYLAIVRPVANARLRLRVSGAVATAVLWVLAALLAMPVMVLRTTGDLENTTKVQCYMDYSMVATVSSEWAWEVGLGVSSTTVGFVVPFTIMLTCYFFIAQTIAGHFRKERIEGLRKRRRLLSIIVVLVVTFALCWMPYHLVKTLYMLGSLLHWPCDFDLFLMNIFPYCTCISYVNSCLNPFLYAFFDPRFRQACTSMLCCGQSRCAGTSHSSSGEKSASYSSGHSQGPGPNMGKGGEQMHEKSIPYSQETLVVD

[2] = Stability in Sprague-Dawley rat plasma assessed as half life measured up to 24 hrs by UPLC-MS analysis; format: ADME, cell-free
Summary of the method: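 Peptide (6 μL of 1 mM aqueous solution) incubated with 27 μL male Sprague-Dawley rat plasma at 37 °C. Time points 0, 1, 2, 4, 7, 24 h, or 0–120 min for labile peptides. Reaction quenched with acetonitrile-ethanol containing N,N-dimethylbenzamide internal standard, filtered, then UPLC-MS. t1/2 from one-phase exponential decay; at least three experiments.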

Apelin receptor [3] = biological target: T1, Apelin receptor; assay: Displacement of [125I] [NIe75,Tyr77]Pyr-apelin-13 from YFP-tagged human APJ receptor expressed in HEK293 cells incubated for 1 hr by gamma counting analysis; format: cell-based
Apelin receptor [4] = biological target: T1, Apelin receptor; assay: Agonist activity at human APJ receptor expressed in HEK293T cells co-expressing PDZ-Rho-Gef-RLucll and rGFP-CAAX assessed as induction of recruitment of Galpha12 to cell membrane using coelenterazine luciferase substrate incubated for 5 mins by BRET assay; format: functional, cell-based, HEK293
Apelin receptor [5] = biological target: T1, Apelin receptor; assay: Agonist activity at human APJ receptor expressed in HEK293T cells co-expressing Galphai1 RlucII assessed as dissociation of Galphai1 from Gbetta/gamma subunit measured using coelenterazine luciferase substrate incubated for 5 mins by BRET assay; format: functional, cell-based, HEK293
Rattus norvegicus = assay: Hypotensive effect in Sprague-Dawley rat assessed as drop in mean arterial blood pressure at 19.6 nmol/kg, iv bolus injection measured after 1 min; format: functional
Summary of the method: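 Male Sprague-Dawley rats (250−300 g) under ketamine/xylazine (87/13 mg/kg i.m.) on a thermostatic pad. Mean arterial pressure recorded through a right carotid catheter. Saline vehicle bolus given, then 5 min later the peptide i.v. at 19.6 nmol/kg (n = 5) or 65 nmol/kg.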

[6] = biological target: Angiotensin-converting enzyme 2 (Rattus norvegicus, UniProt Q5EGZ1); assay: Stability of the compound assessed as recombinant rat ACE2-mediated degradation measured up to 24 hrs by UPLC-MS analysis; format: ADME
Summary of the method: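 Recombinant rat ACE2 at 20 nM final in 100 mM Tris-HCl, 100 mM NaCl, 10 μM ZnCl2, pH 7.4. Peptide at 50 μM final with N,N-dimethylbenzamide internal standard, incubated 1, 2 and 24 h at 37 °C with shaking. Reaction stopped with EDTA; blank used pre-inactivated enzyme. Remaining peptide measured by UPLC-MS in SIM mode, oxidized forms summed; n = 3.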

Angiotensin-converting enzyme 2, sequence (Q5EGZ1 whole entry): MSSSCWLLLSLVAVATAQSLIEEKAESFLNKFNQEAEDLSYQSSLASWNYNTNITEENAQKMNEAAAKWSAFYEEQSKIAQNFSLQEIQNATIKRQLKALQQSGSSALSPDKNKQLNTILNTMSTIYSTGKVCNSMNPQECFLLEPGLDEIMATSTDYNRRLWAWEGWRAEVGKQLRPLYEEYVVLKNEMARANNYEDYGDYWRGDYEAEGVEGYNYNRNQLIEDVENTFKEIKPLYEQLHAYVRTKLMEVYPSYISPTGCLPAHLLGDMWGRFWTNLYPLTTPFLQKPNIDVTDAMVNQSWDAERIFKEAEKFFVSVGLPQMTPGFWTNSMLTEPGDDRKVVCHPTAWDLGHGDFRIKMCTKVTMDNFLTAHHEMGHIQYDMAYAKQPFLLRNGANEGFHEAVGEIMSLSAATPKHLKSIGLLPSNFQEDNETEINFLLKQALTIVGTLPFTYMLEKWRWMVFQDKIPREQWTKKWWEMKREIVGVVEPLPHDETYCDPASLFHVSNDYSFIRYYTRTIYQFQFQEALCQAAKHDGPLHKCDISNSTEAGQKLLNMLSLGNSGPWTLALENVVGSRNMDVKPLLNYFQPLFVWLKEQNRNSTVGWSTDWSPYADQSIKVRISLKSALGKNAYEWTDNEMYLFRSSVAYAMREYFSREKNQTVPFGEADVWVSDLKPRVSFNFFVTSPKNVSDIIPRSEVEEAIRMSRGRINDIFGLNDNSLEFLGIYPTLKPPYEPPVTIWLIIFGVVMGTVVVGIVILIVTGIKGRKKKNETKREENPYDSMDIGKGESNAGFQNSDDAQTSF

SMILES	EC50 (Apelin receptor [1]) [nM]	half-life [2] [h]	Ki (Apelin receptor [3]) [nM]	EC50 (Apelin receptor [4]) [nM]	EC50 (Apelin receptor [5]) [nM]	Activity (Rattus norvegicus) [mmHg]	EC50 (Apelin receptor [1]; hek293) [nM]	Ki (Apelin receptor [3]; hek293) [nM]	EC50 (Apelin receptor [4]; hek293) [nM]	EC50 (Apelin receptor [5]; hek293) [nM]	Stabilty [6]
CCCC[C@H](NC(=O)[C@@H]1CCCN1C(=O)CNC(=O)[C@H](CCCCN)NC(=O)[C@H](Cc1cnc[nH]1)NC(=O)[C@H](CO)NC(=O)[C@H](CC(C)C)NC(=O)[C@H](CCCNC(=N)N)NC(=O)[C@@H]1CCCN1C(=O)[C@H](CCCNC(=N)N)NC(=O)[C@@H]1CCC(=O)N1)C(=O)N[C@@H](Cc1cccc2ccccc12)C(=O)N1Cc2ccccc2C[C@@H]1C(=O)O	32	3.4	0.09	15	1.6	–	–	–	–	–	–
CCCC[C@H](NC(=O)[C@@H]1CCCN1C(=O)CNC(=O)[C@H](CCCCN)NC(=O)[C@H](Cc1cnc[nH]1)NC(=O)[C@H](CO)NC(=O)[C@H](CC(C)C)NC(=O)[C@H](CCCNC(=N)N)NC(=O)[C@@H]1CCCN1C(=O)[C@H](CCCNC(=N)N)NC(=O)[C@@H]1CCC(=O)N1)C(=O)N1CCC[C@H]1C(=O)NC(Cc1ccccc1)(Cc1ccccc1)C(=O)O	19	0.5	0.04	10	1.5	–	–	–	–	–	–
CCCC[C@H](NC(=O)[C@@H]1CCCN1C(=O)CNC(=O)[C@H](CCCCN)NC(=O)[C@H](Cc1cnc[nH]1)NC(=O)[C@H](CO)NC(=O)[C@H](CC(C)C)NC(=O)[C@H](CCCNC(=N)N)NC(=O)[C@@H]1CCCN1C(=O)[C@H](CCCNC(=N)N)NC(=O)[C@@H]1CCC(=O)N1)C(=O)N[C@H](Cc1cccc2ccccc12)C(=O)N1Cc2[nH]c3ccccc3c2C[C@@H]1C(=O)O	96	7.8	1.01	25	6	–	–	–	–	–	–
CCCC[C@H](NC(=O)[C@@H]1CCCN1C(=O)CNC(=O)[C@H](CCCCN)NC(=O)[C@H](Cc1cnc[nH]1)NC(=O)[C@H](CO)NC(=O)[C@H](CC(C)C)NC(=O)[C@H](CCCNC(=N)N)NC(=O)[C@@H]1CCCN1C(=O)[C@H](CCCNC(=N)N)NC(=O)[C@@H]1CCC(=O)N1)C(=O)N[C@@H](Cc1cccc2ccccc12)C(=O)NC(Cc1ccccc1)(Cc1ccccc1)C(=O)O (HELM PEPTIDE1{[Glp].R.P.R.L.S.H.K.G.P.[Nle].[O=C([C@H](Cc1cccc2ccccc12)N[*:1])[*:2]].[O=C(O)C(Cc1ccccc1)(Cc1ccccc1)N[*:1]]}$$$$V2.0)	–	–	–	–	–	30	–	–	–	–	–
CCCC[C@H](NC(=O)[C@@H]1CCCN1C(=O)CNC(=O)[C@H](CCCCN)NC(=O)[C@H](Cc1cnc[nH]1)NC(=O)[C@H](CO)NC(=O)[C@H](CC(C)C)NC(=O)[C@H](CCCNC(=N)N)NC(=O)[C@@H]1CCCN1C(=O)[C@H](CCCNC(=N)N)NC(=O)[C@@H]1CCC(=O)N1)C(=O)N[C@H](Cc1cccc2ccccc12)C(=O)N1Cc2ccccc2C(C)C1C(=O)O (some centres not stated)	44	5.3	0.4	111	4.3	–	–	–	–	–	–
CCCC[C@H](NC(=O)[C@@H]1CCCN1C(=O)CNC(=O)[C@H](CCCCN)NC(=O)[C@H](Cc1cnc[nH]1)NC(=O)[C@H](CO)NC(=O)[C@H](CC(C)C)NC(=O)[C@H](CCCNC(=N)N)NC(=O)[C@@H]1CCCN1C(=O)[C@H](CCCNC(=N)N)NC(=O)[C@@H]1CCC(=O)N1)C(=O)N[C@H](Cc1cccc2ccccc12)C(=O)N[C@H](Cc1cc(C2CCCC2)c(O)c(C2CCCC2)c1)C(=O)O	95	> 24	1.1	178	10	–	–	–	–	–	–
CCCC[C@H](NC(=O)[C@@H]1CCCN1C(=O)CNC(=O)[C@H](CCCCN)NC(=O)[C@H](Cc1cnc[nH]1)NC(=O)[C@H](CO)NC(=O)[C@H](CC(C)C)NC(=O)[C@H](CCCNC(=N)N)NC(=O)[C@@H]1CCCN1C(=O)[C@H](CCCNC(=N)N)NC(=O)[C@@H]1CCC(=O)N1)C(=O)N[C@H](Cc1cccc2ccccc12)C(=O)N1Cc2ccccc2C(C)(C)C1C(=O)O (some centres not stated)	34	6.3	0.16	10	4.1	–	–	–	–	–	–
CCCC[C@H](NC(=O)[C@@H]1CCCN1C(=O)CNC(=O)[C@H](CCCCN)NC(=O)[C@H](Cc1cnc[nH]1)NC(=O)[C@H](CO)NC(=O)[C@H](CC(C)C)NC(=O)[C@H](CCCNC(=N)N)NC(=O)[C@@H]1CCCN1C(=O)[C@H](CCCNC(=N)N)NC(=O)[C@@H]1CCC(=O)N1)C(=O)N[C@@H](Cc1cccc2ccccc12)C(=O)N[C@@H](Cc1ccccc1)C(=O)O	–	0.4	–	–	–	–	41	0.12	9.2	4.4	–
CCCC[C@H](NC(=O)[C@@H]1CCCN1C(=O)CNC(=O)[C@H](CCCCN)NC(=O)[C@H](Cc1cnc[nH]1)NC(=O)[C@H](CO)NC(=O)[C@H](CC(C)C)NC(=O)[C@H](CCCNC(=N)N)NC(=O)[C@@H]1CCCN1C(=O)[C@H](CCCNC(=N)N)NC(=O)[C@@H]1CCC(=O)N1)C(=O)N1CCC[C@H]1C(=O)N1Cc2ccccc2C[C@@H]1C(=O)O	10	0.8	0.07	23	1	–	–	–	–	–	–
CCCC[C@H](NC(=O)[C@@H]1CCCN1C(=O)CNC(=O)[C@H](CCCCN)NC(=O)[C@H](Cc1cnc[nH]1)NC(=O)[C@H](CO)NC(=O)[C@H](CC(C)C)NC(=O)[C@H](CCCNC(=N)N)NC(=O)[C@@H]1CCCN1C(=O)[C@H](CCCNC(=N)N)NC(=O)[C@@H]1CCC(=O)N1)C(=O)N[C@H]1Cc2c([nH]c3ccccc23)CN([C@@H](Cc2ccccc2)C(=O)O)C1=O	–	–	–	–	–	30	–	–	–	–	–
CCCC[C@H](NC(=O)[C@@H]1CCCN1C(=O)CNC(=O)[C@H](CCCCN)NC(=O)[C@H](Cc1cnc[nH]1)NC(=O)[C@H](CO)NC(=O)[C@H](CC(C)C)NC(=O)[C@H](CCCNC(=N)N)NC(=O)[C@@H]1CCCN1C(=O)[C@H](CCCNC(=N)N)NC(=O)[C@@H]1CCC(=O)N1)C(=O)N1CCC[C@H]1C(=O)N1Cc2ccccc2C[C@H]1C(=O)O	67	1.3	1.1	88	2.5	–	–	–	–	–	–
CCCC[C@H](NC(=O)[C@@H]1CCCN1C(=O)CNC(=O)[C@H](CCCCN)NC(=O)[C@H](Cc1cnc[nH]1)NC(=O)[C@H](CO)NC(=O)[C@H](CC(C)C)NC(=O)[C@H](CCCNC(=N)N)NC(=O)[C@@H]1CCCN1C(=O)[C@H](CCCNC(=N)N)NC(=O)[C@@H]1CCC(=O)N1)C(=O)N[C@H](Cc1cccc2ccccc12)C(=O)N1Cc2ccccc2C[C@H]1C(=O)O	–	6.1	–	–	–	–	33	0.08	28	4.2	–
CCCC[C@H](NC(=O)[C@@H]1CCCN1C(=O)CNC(=O)[C@H](CCCCN)NC(=O)[C@H](Cc1cnc[nH]1)NC(=O)[C@H](CO)NC(=O)[C@H](CC(C)C)NC(=O)[C@H](CCCNC(=N)N)NC(=O)[C@@H]1CCCN1C(=O)[C@H](CCCNC(=N)N)NC(=O)[C@@H]1CCC(=O)N1)C(=O)N[C@@H](Cc1c[nH]c2ccccc12)C(=O)N[C@@H](Cc1ccccc1)C(=O)O	–	0.2	–	–	–	–	38	0.18	17	3.8	Unstable
CCCC[C@H](NC(=O)[C@@H]1CCCN1C(=O)CNC(=O)[C@H](CCCCN)NC(=O)[C@H](Cc1cnc[nH]1)NC(=O)[C@H](CO)NC(=O)[C@H](CC(C)C)NC(=O)[C@H](CCCNC(=N)N)NC(=O)[C@@H]1CCCN1C(=O)[C@H](CCCNC(=N)N)NC(=O)[C@@H]1CCC(=O)N1)C(=O)N1Cc2ccccc2C[C@@H]1C(=O)N[C@@H](Cc1ccccc1)C(=O)O	142	–	9.7	67	9.6	–	–	–	–	–	–
